Measurements: ChEMBL document CHEMBL1158803, “Xanthone and sesquiterpene derivatives from the fruits of Garcinia scortechinii” (2005)
Converted amounts (≈) assume the structure as drawn.

System: Staphylococcus aureus
Test: Antibacterial activity against methicillin-resistant Staphylococcus aureus after 18 hrs by agar microdilution method
Format: functional
Method in brief: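 Agar microdilution; compounds in DMSO, serial 2-fold dilutions mixed 1:100 into melted Mueller-Hinton agar, final 128 to 0.03 µg/mL. Clinical MRSA isolate (Songklanakarin Hospital) inoculum spotted on agar wells, incubated 35 °C for 18 h. MIC taken as lowest concentration inhibiting visible growth. Vancomycin positive control; DMSO-agar growth control.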

Compound: CO[C@]12C=C3C(=O)c4c(O)c(CC=C(C)C)c5c(c4O[C@]34[C@H](C1)[C@](C)(CO)O[C@]4(CC=C(C)C)C2=O)C(C)(C)[C@@H](C)O5
- MIC: > 221 µM

Compound: CO[C@]12C=C3C(=O)c4c(O)c(CC=C(C)C)c5c(c4O[C@]34[C@H](C1)C(C)(C)O[C@]4(C/C=C(/C)C(=O)O)C2=O)C(C)(C)[C@H](C)O5 [SCORTECHINONE B]
- MIC: 3.38 µM (≈ 2 µg/mL)

Compound: CO[C@H]1[C@@H]2C(=O)c3c(O)c(CC=C(C)C)c4c(c3O[C@]23[C@@H]2C[C@@]1(OC)C(=O)[C@@]3(C/C=C(/C)C(=O)O)OC2(C)C)C(C)(C)[C@@H](C)O4 [SCORTECHINONE I]
- MIC: 12.8 µM (≈ 8 µg/mL)

Compound: C=C(C)C(O)Cc1c(O)c2c(c3c1O[C@H](C)C3(C)C)O[C@@]13C(=C[C@@]4(OC)C[C@@H]1C(C)(C)O[C@]3(C/C=C(/C)C(=O)O)C4=O)C2=O (stereo partly specified) [SCORTECHINONE R]
- MIC: > 210 µM

Compound: C=C(C)C(O)Cc1c(O)c2c(c3c1O[C@H](C)C3(C)C)O[C@@]13[C@@H]4C[C@@](OC)(C(=O)[C@@]1(C/C=C(/C)C(=O)O)OC4(C)C)[C@@H](OC)[C@@H]3C2=O (stereo partly specified) [SCORTECHINONE S]
- MIC: 100 µM (≈ 64.1 µg/mL)

Compound: CO[C@H]1[C@@H]2C(=O)c3c(O)c(CC=C(C)C)c4c(c3O[C@]23[C@@H]2C[C@@]1(OC)C(=O)[C@@]3(C/C=C(\C)C=O)OC2(C)C)C(C)(C)[C@@H](C)O4 [SCORTECHINONE T]
- MIC: > 105 µM

Compound: CC(C)=CCc1c2c(c3oc4c(C(C)(C)O)cc(O)cc4c(=O)c3c1O)C(C)(C)[C@@H](C)O2 [SCORTECHINONE U]
- MIC: > 292 µM

Compound: COc1cc2c(=O)c3c(O)c(CC=C(C)C)c4c(c3oc2c2c1[C@@](C/C=C(\C)C(=O)O)(C(=O)O)OC2(C)C)C(C)(C)[C@@H](C)O4 [SCORTECHINONE V]
- MIC: 106 µM (≈ 64.3 µg/mL)

Compound: COc1cc2c(=O)c3c(O)c4c(c(CC=C(C)C)c3oc2c2c1[C@@](C/C=C(\C)C(=O)O)(C(=O)O)OC2(C)C)OC(C)C4(C)C (stereo partly specified) [SCORTECHINONE W]
- MIC: 52.8 µM (≈ 32 µg/mL)

Compound: COC1Cc2c(oc3c(CC=C(C)C)c4c(c(O)c3c2=O)C(C)(C)C(C)O4)C2=C1[C@@](C/C=C(\C)C(=O)O)(C(=O)O)OC2(C)C (stereo partly specified) [SCORTECHINONE X]
- MIC: > 210 µM

Compound: CN[C@H](CC(C)C)C(=O)N[C@H]1C(=O)N[C@@H](CC(N)=O)C(=O)N[C@H]2C(=O)N[C@H]3C(=O)N[C@H](C(=O)N[C@H](C(=O)O)c4cc(O)cc(O)c4-c4cc3ccc4O)[C@H](O)c3ccc(c(Cl)c3)Oc3cc2cc(c3O[C@@H]2O[C@H](CO)[C@@H](O)[C@H](O)[C@H]2O[C@H]2C[C@](C)(N)[C@H](O)[C@H](C)O2)Oc2ccc(cc2Cl)[C@H]1O [VANCOMYCIN]
- MIC: 1.38 µM (≈ 2 µg/mL)
